The entries come from a sample that favours hits as a whole.
V-ATPase pHluor = alters yeast V-ATPase proton transport; S. cerevisiae, pHLuorin cytosolic pH fluorescence; response, % at 10 µM; 350,000 tested, 0.37% active; in the data active = response mostly above about 7.3%, no sharp cut-off; inactive = mostly below about 5.4%; note: actives read high
Dynein cargo inh = blocks dynein driven cargo transport along microtubules; 3617.4 mouse cells, GR-EGFP nuclear translocation imaging; test concentration mostly 20 µM; stimulated with dexamethasone, 1 µM; hits give low values; z-score, hits read low; 220,000 tested, 0.47% active;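 active = plate z-score of nuclear minus cytoplasmic receptor signal below a set negative limit, without overly bright fluorescence or cell loss, cut at about -3.5 in these data, passing the limit was not always enough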;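 note: z-score of nuclear minus cytoplasmic ring GR-EGFP intensity difference per well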
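Buffer or medium: tet-free, stripped-serum medium; Also added: dexamethasone, 1.0 µM final; Technique: high-content fluorescence imaging after fixation; Times: 48 h induction, 1 h compound, 30 min dex at 37 °C; Read-out: per-cell GR-EGFP intensity, nucleus versus surrounding cytoplasmic ring, well-averaged.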
p-CIP stab down = p/CIP protein destabilization; Q05BA5; F442A p/CIP-EGFP cells, EGFP fluorescence, 16 h; decrease of EGFP signal, % at 10 µM; 290,000 tested, 0.01% active; AID 1984;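 active = EGFP signal decrease of at least 30% at 10 µM or well 3 SD below plate mean, unless failing retest; inactive = the rest, including hits failing retest or dose response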
Cl transport mod = modulators of human KCC2 chloride dependent transport. 190,000 tested, 2.2% active. B-score of Tl+ flux slope (higher = more flux/activation; lower = inhibition) at 10 µM. Q9H2X9. KCC2 cells, thallium flux FluoZin-2 fluorescence. AID 1456;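 active = thallium flux slope and its plate-corrected score both differing from the plate sample mean at a set confidence after two filtering rounds, in either direction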;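 note: slope of fluorescence scaled to starting intensity during 10 to 20 s after thallium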
ABCB6 inh MLPCN = human ABCB6 transporter inhibition | 360,000 tested, 0.19% active | Q9NP58 | K562-ABCB6 porphyrin accumulation, flow cytometry, 1 h; hits give low values | fluorescence ratio to DMSO, % at 10 µM;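 active = fluorescence ratio to DMSO below 75%, the collection mean minus 3 SD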;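 note: signal is porphyrin accumulated inside mitochondria; 100% equals median channel fluorescence of DMSO control wells; lower ratio means ABCB6 inhibition with less porphyrin fluorescence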
Target sequence (Q9NP58 whole entry, looked up): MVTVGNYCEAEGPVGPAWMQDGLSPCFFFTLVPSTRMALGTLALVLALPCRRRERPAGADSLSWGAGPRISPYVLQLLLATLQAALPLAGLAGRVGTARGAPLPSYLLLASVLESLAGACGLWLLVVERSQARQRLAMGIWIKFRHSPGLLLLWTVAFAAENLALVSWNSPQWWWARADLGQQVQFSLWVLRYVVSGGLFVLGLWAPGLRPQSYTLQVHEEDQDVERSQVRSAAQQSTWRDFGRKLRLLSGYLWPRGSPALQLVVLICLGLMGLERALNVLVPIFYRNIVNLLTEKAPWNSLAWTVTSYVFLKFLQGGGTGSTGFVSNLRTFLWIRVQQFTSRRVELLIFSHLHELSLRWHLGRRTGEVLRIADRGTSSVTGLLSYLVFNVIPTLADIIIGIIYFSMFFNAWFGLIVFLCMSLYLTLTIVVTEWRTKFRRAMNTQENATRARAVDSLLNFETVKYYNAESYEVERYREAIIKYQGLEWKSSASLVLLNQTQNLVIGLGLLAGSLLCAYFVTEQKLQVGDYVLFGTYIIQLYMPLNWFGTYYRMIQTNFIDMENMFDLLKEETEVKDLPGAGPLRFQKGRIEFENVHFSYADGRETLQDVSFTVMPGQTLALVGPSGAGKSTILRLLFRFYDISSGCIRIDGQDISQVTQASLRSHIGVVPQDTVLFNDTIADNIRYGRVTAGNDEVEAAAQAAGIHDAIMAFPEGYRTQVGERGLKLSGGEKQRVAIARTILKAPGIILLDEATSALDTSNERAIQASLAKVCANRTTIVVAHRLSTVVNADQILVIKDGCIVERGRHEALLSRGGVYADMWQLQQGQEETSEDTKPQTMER
VATPase regulator = modulates yeast V-ATPase proton transport. shares compounds with V-ATPase pHluor. S. cerevisiae pHLuorin cytosolic pH. response, % at 10 µM. 980 tested, 2% active. AID 602197; in the data active = response above about 24%;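 note: plate controls were vehicle wells for no effect and positive control wells for full effect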
ABCB6 blocker 1 = human ABCB6 transporter inhibition | K562-ABCB6 porphyrin accumulation, flow cytometry, 1 h; hits give low values | ratio response (% of DMSO), % at 10 µM | shares compounds with ABCB6 inh MLPCN | 700 tested, under 10 active;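 active = repeat-averaged ratio response below 75% of DMSO, the collection mean minus 3 SD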;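 note: median porphyrin fluorescence at 575 nm with 488 nm excitation from mitochondria; lower ratio means less porphyrin signal so ABCB6 inhibition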
* = called active by the depositor; . = no result shown.

SMILES | V-ATPase pHluor | Dynein cargo inh | p-CIP stab down | Cl transport mod | ABCB6 inh MLPCN | ABCB6 blocker 1 | others
CCS(=O)(=O)c1nc(S(=O)(=O)c2ccc(C)cc2)c(N2CCCCCC2)s1 | 2.2 | . | . | . | 98.0 | .
CC(=O)c1ccccc1NC(=O)CSc1nnc(Cc2csc(C)n2)o1 | -1.7 | . | . | . | 92.0 | .
O=C(CCCn1cnc([N+](=O)[O-])n1)Nc1cccc(Cl)c1Cl | -4.1 | 0.296 | -9.7 | 0.828 | 72.0* | 104.0
Cc1ccc(NC(=O)CSCC(=O)NNC(=O)c2ccoc2C)cc1 | 1.6 | . | . | . | 98.0 | .
Cc1cc(C(=O)OCC(=O)Nc2sc3c(c2C#N)CCC(C)C3)c2ccccc2n1 (stereo not given) | 12.8* | -0.108 | 2.8 | 0.882 | 99.0 | . | VATPase regulator=-2.7
Cc1cc(S(=O)(=O)NCCCN2CCOCC2)c(C)cc1Cl | -3.0 | . | -13.7 | . | 98.0 | .
CC(=O)NC(Cc1c[nH]c2ccccc12)C(=O)N1CCc2ccccc2C1 (stereo not given) | -0.1 | -0.583 | -9.6 | . | 69.0* | 98.0
O=C(c1cccs1)N1CCC(c2nc3c(nnn3Cc3ccccc3Cl)c(=O)[nH]2)CC1 | -0.8 | . | -3.5 | . | 99.0 | 100.0
COc1ccc(C(=O)C2CCCN(C(=O)C3=CCCC3)C2)cc1OC (stereo not given) | 10.1* | -0.214 | -34.9 | -1.03 | 98.0 | . | VATPase regulator=-6.8
CC(=O)c1c(C)[nH]c(C(=O)COC(=O)COc2ccccc2F)c1C | 12.5* | . | . | . | 97.0 | . | VATPase regulator=-1.1
CCCC(=O)N(Cc1cc2cc(OC)ccc2[nH]c1=O)c1ccc(OC)cc1 | -2.9 | . | . | . | 98.0 | .
Cc1csc2c(SCC(=O)NNC(=O)C(Cl)Cl)ncnc12 | 12.0* | -0.0668 | 5.2 | -0.701 | 98.0 | . | VATPase regulator=-4.4
O=c1[nH]cccc1-c1nc2ccccc2n1Cc1cccc(F)c1 | 0.9 | . | 0.2 | . | 93.0 | .
COC(=O)C1=NNC(C(=O)OC)C1c1ccccc1 (stereo not given) | 16.9* | . | . | . | 94.0 | . | VATPase regulator=-0.7
CSc1ccc(CN2C(=O)C(C)Oc3c(C(C)=O)cccc32)cc1 (stereo not given) | . | . | . | . | 97.0 | .
OCCN(CCO)Cc1csc2ccccc12 | 11.6* | -0.411 | -21.7 | 0.488 | 98.0 | . | VATPase regulator=0.0
COc1ccc(C(=O)C2CCCN(C(=O)c3cccs3)C2)cc1F (stereo not given) | 2.8 | -0.614 | -8.2 | -0.419 | 71.0* | 99.0
CCN(c1ccccc1)S(=O)(=O)c1cc2c3c(c1)CCN3C(=O)CC2 | -0.8 | . | . | . | 92.0 | .
COc1c(O)c(O)c2oc(-c3ccccc3)cc(=O)c2c1OC | 10.6* | -0.955 | -16.4 | -1.31 | 94.0 | . | VATPase regulator=2.3
CCc1nn(CC(=O)N2CCCCCC2)c(=O)c2cc3ccccc3n12 | 13.1* | . | 11.4 | . | 102.0 | . | VATPase regulator=0.7
NC(c1ccccc1)c1csc(Nc2ccc(C(F)(F)F)cn2)n1 (stereo not given) | . | . | . | . | 71.0* | 101.0
CCSc1ncnc2sc3c(c12)CCC3 | 10.2 | 0.345 | -0.9 | 0.932 | 94.0 | .
c1ccc(OCCNc2ccn3nc(-c4ccc(OCCN5CCOCC5)cc4)cc3n2)cc1 | . | . | . | . | 74.0* | 100.0
Cc1ccc(CSCC(=O)N2CCN(c3ccc(F)cc3)CC2)cc1 | 11.8* | -0.0472 | 7.0 | -0.7 | 109.0 | . | VATPase regulator=-0.2
Cc1ccccc1C(=O)NC(=S)Nc1ccc(S(=O)(=O)N2CCOCC2)cc1 | 9.5* | 0.175 | -14.6 | 0.235 | 95.0 | . | VATPase regulator=-2.8
CN1CCN(C(=O)c2cc([N+](=O)[O-])cc([N+](=O)[O-])c2)CC1 | -4.0 | . | -2.9 | . | 93.0 | .
CC(C)c1cc(NCCOCCO)n2c(nc3ccccc32)c1C#N | -2.6 | . | 3.8 | . | 73.0* | 99.0
CCC(C)NC(=O)CC(c1ccccc1)c1cc(C)ccc1O (stereo not given) | -4.1 | 0.173 | 3.2 | 1.57 | 100.0 | .
COc1cc(OC)c(OC)cc1/C=N/n1c(C)nc2ccccc2c1=O | 14.4* | . | -8.2 | . | 102.0 | . | VATPase regulator=-0.3
CC(=O)N(C(C)=O)c1ncn(C)c1S(=O)(=O)Nc1ccccc1 | -0.9 | . | . | . | 99.0 | .
